Experiment [1] addresses T1, Kappa-type opioid receptor (Cavia porcellus, UniProt P41144). The experiment in a line: Affinity against Opioid receptor kappa 3 was determined by measuring the inhibition of [3H]NalBzoH binding to […].
Experiment [2] concerns the target T1, Kappa-type opioid receptor. The experiment is described as follows: Affinity against Opioid receptor kappa 2 was determined by measuring the inhibition of [3H]bremazocine binding to guinea pig cerebellar membranes. Also noted: species or system Cerebellum, Membrane.
Experiment [3] is filed under the species Cavia porcellus. The experiment is described as follows: The opioid activity by guinea pig ileum assay. It counts as functional. In a few lines:
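Guinea pig ileum twitch assay with cumulative peptide additions to the bath. IC50 values are means from three to six replicates using tissues from different animals.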

The target of experiment [4] is Kappa-type opioid receptor (Homo sapiens) (UniProt P41145). The experiment is described as follows: Ki ratio is measured as the Ki values of kappa-1/kappa.2/kappa.3 receptors; 1/233/5.3. The essentials: (§1)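 Hartley guinea pig whole-brain homogenate in 50 mM Tris-HCl pH 7.7 (6.67 mg wet tissue/mL; 5 mM EDTA for NalBzoH). Radioligands ~1 nM: [3H]U69,593 (κ1); [3H]bremazocine plus 100 nM DAMGO, DSLET and U69,593 (κ2); [3H]NalBzoH plus 100 nM U69,593 (κ3). Test peptide 10⁻⁵–10⁻¹¹ M, 1 h at 25 °C, with bacitracin/bestatin/thiorphan. Nonspecific binding: 1 μM U69,593, 10 μM bremazocine or NalBzoH. Filtration; Ki via Cheng–Prusoff.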

Experiment [5] can be described thus: IC50 ratio measured as the IC50(presence of 50 uM of Gpp(NH)p)/IC50 (absence of 50 uM of Gpp(NH)p). The essentials:
(§2)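 Guinea pig cerebellar membranes prepared in 50 mM Tris pH 7.4. [3H]diprenorphine at 0.3 nM final, 60 min at 25 °C, with 10 μM bestatin, 1 mM Leu-Leu and 100 nM DAMGO. Run without or with 120 mM NaCl plus 50 μM Gpp(NH)p. Nonspecific binding with 1 μM Dyn A-(1–13)NH2. Filtration over polyethyleneimine-soaked filters; shift expressed as IC50(+)/IC50(–).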

Experiment [6] concerns the target T1, Kappa-type opioid receptor. The experiment is described as follows: Binding affinity towards Opioid receptor kappa 1 using [3H]diprenorphine as radioligand in guinea pig cerebellar membrane in presence of 120 mM NaCl + 50 uM Gpp(NH)p. It counts as cell membranes, Cerebellum. In a few lines:
as §2

Experiment [7] has as its target T2, Opioid receptors; mu/kappa/delta (Homo sapiens) (UniProt P41145+P41143+P35372). The experiment in a line: Ki ratio is measured as the Ki values of kappa/mu/delta receptors; 1/8.8/41. It counts as protein assay. The essentials:
(§3)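 Rat forebrain membranes in 50 mM Tris pH 7.7, incubated 5 h at 4 °C. Final 10 μM bestatin, 30 μM captopril and 50 μM L-leucyl-L-leucine. Nonspecific binding defined with 10 μM levorphanol ([3H]DAMGO) or 10 μM unlabeled DPDPE ([3H]DPDPE). Competition curves fitted by nonlinear regression. IC50 converted to Ki by Cheng–Prusoff with KD 0.314 nM (DAMGO) and 7.63 nM (DPDPE). Ratios use the lowest Ki as denominator.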

Experiment [8] deals with Delta-type opioid receptor (Rattus norvegicus, UniProt P33533). The experiment in a line: Affinity against Opioid receptor delta 1 was determined by measuring the inhibition of [3H]DPDPE binding to rat forebrain membranes. It counts as cell membranes, Membrane. In a few lines:
(§4)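 Rat forebrain membranes in 50 mM Tris pH 7.7, incubated 5 h at 4 °C. Final 10 μM bestatin, 30 μM captopril and 50 μM L-leucyl-L-leucine. Nonspecific binding defined with 10 μM levorphanol ([3H]DAMGO) or 10 μM unlabeled DPDPE ([3H]DPDPE). Competition curves fitted by nonlinear regression. Ratios use the lowest Ki as denominator.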

Experiment [9] addresses T1, Kappa-type opioid receptor. The experiment in a line: Affinity against Opioid receptor kappa 1 was determined by measuring the inhibition of [3H]U-69593 binding to guinea pig […].
In experiment [10] the target is T1, Kappa-type opioid receptor. The experiment is described as follows: Binding affinity towards Opioid receptor kappa 1 using [3H]diprenorphine as radioligand in guinea pig cerebellar membrane in absence of 120 mM NaCl + 50 uM Gpp(NH)p. It counts as cell membranes, Cerebellum. The essentials: as §2
For experiment [11], the target named is Kappa-type opioid receptor (Homo sapiens) (UniProt P41145). The experiment is described as follows: Ki ratio is measured as the Ki values of kappa-1/kappa.2/kappa.3 receptors; 1/150/17. In a few lines:
as §1

The species entered for experiment [12] is Cavia porcellus. The experiment in a line: Opioid antagonist activity in guinea pig ileum assay. It counts as functional. The note with it: read-out: pA2 (converted). The essentials: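 Guinea pig ileum antagonism: tissue incubated 10 min with peptide (10 μM where stated), then given […]. Shift measured relative to the agonist IC50 obtained without test peptide.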

Experiment [13] concerns the target T1, Kappa-type opioid receptor. The experiment in a line: Affinity against Opioid receptor kappa 1 was determined by measuring the inhibition of [3H]bremazocine binding to guinea pig cerebellar membranes. In a few lines:
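Guinea pig cerebellar membranes with [3H]bremazocine in 20 mM HEPES pH 7.4, 3 h at 4 °C. 100 nM DAMGO and 100 nM bestatin present; nonspecific binding with 10 μM Dyn A-(1–13)NH2. Competition curves fitted by nonlinear regression. Selectivity ratios use the lowest Ki as denominator.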

Experiment [14] concerns the target T2, Opioid receptors; mu/kappa/delta (Homo sapiens). The experiment is described as follows: Ki ratio is measured as the Ki values of kappa/mu/delta receptors; 1/21/880. It counts as protein assay. In a few lines: as §3
Experiment [15] has as its target Mu-type opioid receptor (Rattus norvegicus, UniProt P33535). The experiment is described as follows: Affinity against Opioid receptor mu 1 was determined by measuring the inhibition of [3H]DAMGO binding to rat forebrain membranes. It counts as cell membranes, Membrane. The essentials:
as §4

The target in experiment [16] is T2, Opioid receptors; mu/kappa/delta (Homo sapiens). The experiment in a line: Ki ratio is measured as the Ki values of kappa/mu/delta receptors; 1/480/27900. It counts as protein assay. The essentials: as §3

The source of these data is ChEMBL document CHEMBL1130124, “Synthesis and opioid activity of [D-Pro10]dynorphin A-(1-11) analogues with N-terminal alkyl substitution” (J Med Chem, 1997).

In general, Ki refers to a measure of affinity in units of concentration, obtained from inhibition or displacement. Broadly, the IC50 is the concentration that gives 50% inhibition.

T2 sequence (P35372 whole entry, looked up): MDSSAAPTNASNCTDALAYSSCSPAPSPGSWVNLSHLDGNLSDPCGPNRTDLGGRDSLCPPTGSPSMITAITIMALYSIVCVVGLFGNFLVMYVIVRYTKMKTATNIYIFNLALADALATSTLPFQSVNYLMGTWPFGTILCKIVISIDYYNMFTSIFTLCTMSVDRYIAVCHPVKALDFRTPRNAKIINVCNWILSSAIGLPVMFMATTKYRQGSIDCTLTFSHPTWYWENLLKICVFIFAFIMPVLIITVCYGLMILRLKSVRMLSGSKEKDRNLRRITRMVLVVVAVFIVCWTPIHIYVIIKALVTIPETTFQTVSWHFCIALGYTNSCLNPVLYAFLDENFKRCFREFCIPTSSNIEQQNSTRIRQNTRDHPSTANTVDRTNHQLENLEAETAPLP
T2 sequence (P41143 whole entry, looked up): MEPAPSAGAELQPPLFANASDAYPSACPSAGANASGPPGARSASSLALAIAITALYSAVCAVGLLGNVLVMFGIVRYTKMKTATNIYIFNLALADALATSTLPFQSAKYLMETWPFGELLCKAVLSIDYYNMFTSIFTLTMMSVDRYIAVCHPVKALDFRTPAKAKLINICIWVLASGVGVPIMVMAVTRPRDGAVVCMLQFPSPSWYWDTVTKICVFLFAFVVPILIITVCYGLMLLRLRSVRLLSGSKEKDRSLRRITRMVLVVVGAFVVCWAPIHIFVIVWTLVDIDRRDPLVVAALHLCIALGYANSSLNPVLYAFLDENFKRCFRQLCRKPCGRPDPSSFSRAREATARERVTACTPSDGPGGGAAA
T2 sequence (P41145 whole entry, looked up): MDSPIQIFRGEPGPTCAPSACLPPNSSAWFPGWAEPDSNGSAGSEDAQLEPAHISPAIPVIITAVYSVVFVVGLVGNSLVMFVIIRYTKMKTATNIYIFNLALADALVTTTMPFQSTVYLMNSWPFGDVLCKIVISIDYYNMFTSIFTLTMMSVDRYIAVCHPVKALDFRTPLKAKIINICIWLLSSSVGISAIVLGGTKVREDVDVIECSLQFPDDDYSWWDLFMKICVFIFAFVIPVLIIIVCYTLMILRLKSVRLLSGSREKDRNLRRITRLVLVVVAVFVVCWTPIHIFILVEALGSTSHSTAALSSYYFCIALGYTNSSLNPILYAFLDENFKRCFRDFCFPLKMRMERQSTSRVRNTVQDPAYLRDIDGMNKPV
T1 sequence (P41144 whole entry): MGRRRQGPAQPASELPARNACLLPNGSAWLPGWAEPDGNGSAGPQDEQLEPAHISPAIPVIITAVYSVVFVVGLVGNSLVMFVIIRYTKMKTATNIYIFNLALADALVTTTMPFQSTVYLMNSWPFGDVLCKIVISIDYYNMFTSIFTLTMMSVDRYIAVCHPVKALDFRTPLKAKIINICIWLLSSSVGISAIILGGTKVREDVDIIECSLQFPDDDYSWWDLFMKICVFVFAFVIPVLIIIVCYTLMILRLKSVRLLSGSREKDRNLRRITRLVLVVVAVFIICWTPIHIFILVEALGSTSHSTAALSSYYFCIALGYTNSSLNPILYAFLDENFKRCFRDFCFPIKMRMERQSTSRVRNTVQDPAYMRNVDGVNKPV
Delta-type opioid receptor, sequence (P33533 whole entry): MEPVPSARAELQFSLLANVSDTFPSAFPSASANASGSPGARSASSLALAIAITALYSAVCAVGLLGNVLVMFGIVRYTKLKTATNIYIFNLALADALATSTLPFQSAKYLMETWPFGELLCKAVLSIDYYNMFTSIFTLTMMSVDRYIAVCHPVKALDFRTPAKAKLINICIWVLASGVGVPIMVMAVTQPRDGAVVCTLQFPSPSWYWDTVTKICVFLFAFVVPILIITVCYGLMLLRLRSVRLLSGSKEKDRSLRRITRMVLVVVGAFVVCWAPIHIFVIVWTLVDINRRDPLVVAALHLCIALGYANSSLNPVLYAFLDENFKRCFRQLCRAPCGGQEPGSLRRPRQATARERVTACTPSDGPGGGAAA
Mu-type opioid receptor, sequence (P33535 whole entry): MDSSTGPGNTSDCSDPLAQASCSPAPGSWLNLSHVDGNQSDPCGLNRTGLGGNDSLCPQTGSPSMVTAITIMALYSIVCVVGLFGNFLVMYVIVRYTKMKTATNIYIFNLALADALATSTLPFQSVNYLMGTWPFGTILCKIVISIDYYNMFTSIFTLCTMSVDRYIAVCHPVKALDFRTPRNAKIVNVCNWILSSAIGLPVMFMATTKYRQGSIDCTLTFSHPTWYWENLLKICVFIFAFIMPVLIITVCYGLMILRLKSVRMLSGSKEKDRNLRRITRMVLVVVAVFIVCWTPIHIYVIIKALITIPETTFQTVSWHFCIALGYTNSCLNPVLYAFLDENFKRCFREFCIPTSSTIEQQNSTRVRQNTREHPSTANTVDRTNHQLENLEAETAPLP
Kappa-type opioid receptor (Homo sapiens), sequence (P41145 whole entry): as the sequence (P41145 whole entry, looked up) above

Turning to `C=CCN(CC=C)[C@@H](Cc1ccc(O)cc1)C(=O)NCC(=O)NCC(=O)N[C@@H](Cc1ccccc1)C(=O)N[C@@H](CC(C)C)C(=O)N[C@@H](CCCN=C(N)N)C(=O)N[C@@H](CCCN=C(N)N)C(=O)N[C@H](C(=O)N[C@@H](CCCN=C(N)N)C(=O)N1CCCC1C(=O)N[C@@H](CCCCN)C(=O)O)[C@@H](C)CC` (stereo in doubt), the Ki in experiment [1] came to 113 nM; in experiment [8], 149 nM; in experiment [9], 21.3 nM. Further, the IC50 is 4970 nM in experiment [2], over 3000 nM in experiment [3], 64.6 nM in experiment [6] and 21.3 nM in [10]. The figures for the Ki ratio entry in experiment [4] and in [7] were “kappa/delta/mu” and “kappa/mu/delta”, respectively. In addition, the Ratio in experiment [5] was determined as 3.03.

Consider `CC[C@H](C)[C@H](NC(=O)[C@H](CCCN=C(N)N)NC(=O)[C@H](CCCN=C(N)N)NC(=O)[C@H](CC(C)C)NC(=O)[C@H](Cc1ccccc1)NC(=O)CNC(=O)CNC(=O)[C@H](Cc1ccc(O)cc1)N(CC1CC1)CC1CC1)C(=O)N[C@@H](CCCN=C(N)N)C(=O)N1CCCC1C(=O)N[C@@H](CCCCN)C(=O)O` (stereo in doubt), for which the Ki in experiment [1] was 44.4 nM; in experiment [13], 0.19 nM; in experiment [8] it was 166 nM; in [9] it was 2.61 nM; in [15], 3.9 nM. The IC50 in [2] was 388 nM; in experiment [3] it was over 100000 nM; in [6] it was 29.1 nM; in [10] it was 3.31 nM. The Ki ratio entry in [11] and in experiment [14] was “kappa/mu/delta” throughout. Moreover, in experiment [5], the Ratio was 8.79. Besides, in experiment [12], the Kb is 50.1 nM.

In the case of `CC[C@H](C)[C@H](NC(=O)[C@H](CCCN=C(N)N)NC(=O)[C@H](CCCN=C(N)N)NC(=O)[C@H](CC(C)C)NC(=O)[C@H](Cc1ccccc1)NC(=O)CNC(=O)CNC(=O)[C@H](Cc1ccc(O)cc1)NCC1CC1)C(=O)N[C@@H](CCCN=C(N)N)C(=O)N1CCCC1C(=O)N[C@@H](CCCCN)C(=O)O` (stereo in doubt), the Ki ratio result in [16] is “kappa/delta/mu”. The IC50 in experiment [3] amounted to 2.16 nM; in experiment [6] it was 27.1 nM; in experiment [10], 0.41 nM. Besides, the Ratio in experiment [5] is 66.9. The Kb in experiment [12] was 50.1 nM. In experiment [8], this molecule yielded a Ki of 558 nM.

Take `C=CCN[C@@H](Cc1ccc(O)cc1)C(=O)NCC(=O)NCC(=O)N[C@@H](Cc1ccccc1)C(=O)N[C@@H](CC(C)C)C(=O)N[C@@H](CCCN=C(N)N)C(=O)N[C@@H](CCCN=C(N)N)C(=O)N[C@H](C(=O)N[C@@H](CCCN=C(N)N)C(=O)N1CCCC1C(=O)N[C@@H](CCCCN)C(=O)O)[C@@H](C)CC` (stereo in doubt): the Kb in experiment [12] was 25.1 nM.

For the molecule `CC[C@H](C)[C@H](NC(=O)[C@H](CCCN=C(N)N)NC(=O)[C@H](CCCN=C(N)N)NC(=O)[C@H](CC(C)C)NC(=O)[C@H](Cc1ccccc1)NC(=O)CNC(=O)CNC(=O)[C@H](Cc1ccc(O)cc1)N(Cc1ccccc1)Cc1ccccc1)C(=O)N[C@@H](CCCN=C(N)N)C(=O)N1CCCC1C(=O)N[C@@H](CCCCN)C(=O)O` (stereo in doubt) [listing 1 of 3 here], the figures for the IC50 in experiment [6] and in experiment [10] were 391 nM and 43.2 nM, respectively. Further, the Ki amounted to 3.66 nM in experiment [13], 2770 nM in experiment [8] and 128 nM in experiment [15].

As to `CC[C@H](C)[C@H](NC(=O)[C@H](CCCN=C(N)N)NC(=O)[C@H](CCCN=C(N)N)NC(=O)[C@H](CC(C)C)NC(=O)[C@H](Cc1ccccc1)NC(=O)CNC(=O)CNC(=O)[C@@H](N)Cc1ccc(O)cc1)C(=O)N[C@@H](CCCN=C(N)N)C(=O)N1CCC[C@@H]1C(=O)N[C@@H](CCCCN)C(=O)O`, the Kb in [12] was 63.1 nM.

On to `CC[C@H](C)[C@H](NC(=O)[C@H](CCCN=C(N)N)NC(=O)[C@H](CCCN=C(N)N)NC(=O)[C@H](CC(C)C)NC(=O)[C@H](Cc1ccccc1)NC(=O)CNC(=O)CNC(=O)[C@H](Cc1ccc(O)cc1)N(Cc1ccccc1)Cc1ccccc1)C(=O)N[C@@H](CCCN=C(N)N)C(=O)N1CCCC1C(=O)N[C@@H](CCCCN)C(=O)O` (stereo in doubt) [listing 2 of 3 here], for which the Ratio in experiment [5] stood at 9.05.

On to `CC[C@H](C)[C@H](NC(=O)[C@H](CCCN=C(N)N)NC(=O)[C@H](CCCN=C(N)N)NC(=O)[C@H](CC(C)C)NC(=O)[C@H](Cc1ccccc1)NC(=O)CNC(=O)CNC(=O)[C@H](Cc1ccc(O)cc1)N(Cc1ccccc1)Cc1ccccc1)C(=O)N[C@@H](CCCN=C(N)N)C(=O)N1CCCC1C(=O)N[C@@H](CCCCN)C(=O)O` (stereo in doubt) [listing 3 of 3 here], for which, in experiment [3], the IC50 worked out at 228 nM.
